High-throughput results as filed in PubChem.
thrombin 1536: human alpha-thrombin inhibitors, primary screen, counter-screen for coagulation protease inhibitor project, biochemical, 1536-well, fluorogenic AMC substrate; Prothrombin (Homo sapiens), P00734; Boc-VPR-AMC fluorogenic substrate cleavage; inhibition, % at 5 µM; 220,000 tested, 0.26% active;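 active = inhibition at or above 40%; inactive = inhibition below 40%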
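Test system: human alpha-thrombin protein / Dosing: one concentration per compound, 5 µM, with 0.2% DMSO / Medium: pH 7.5 Tris-saline with Tween 20 / Benchmarks: no-compound enzyme wells and no-enzyme blanks / Read-out basis: percent inhibition of thrombin substrate cleavage / Timing: reaction at room temperature / Measured by: fluorescence, ex 355 nm, em 460 nm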
hK5 inh: human KLK5 protease inhibitors, primary screen, biochemical, 1536-well; Kallikrein-5 (Homo sapiens), Q9Y337; recombinant hK5, fluorogenic AMC substrate cleavage; inhibition, % at 5 µM; 210,000 tested, 0.59% active; AID 873, 2007;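 active = inhibition of 40% or more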
m-calpain inh: inhibitors of pig calpain II, primary screen, biochemical, fluorogenic peptide substrate, 1536-well; purified calpain II, 30 min; inhibition, % at 16 µM; 220,000 tested, 0.37% active;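 active = inhibition above about 50%, limit read from the data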
FXIa inh: human FXIa protease inhibitors, primary screen, biochemical, 1536-well; AID 798, 2007; Coagulation factor XI (Homo sapiens), P03951; inhibition, % at 5 µM; purified FXIa, Boc-Glu-Ala-Arg-AMC fluorogenic substrate; 220,000 tested, 0.14% active;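 active = inhibition of at least 40%; inactive = inhibition below 40%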;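 also: fluorescence of freed AMC excited at 355 nm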
FXIIa inh: human FXIIa protease inhibitors, primary screen, biochemical, 1536-well. Coagulation factor XII (Homo sapiens), P00748. purified FXIIa, Boc-QGR-AMC fluorogenic substrate, 2 h. inhibition, % at 5 µM. 220,000 tested, 0.3% active; in the data active = inhibition above about 40%
Target sequence (P00748 20-372 limits assumed): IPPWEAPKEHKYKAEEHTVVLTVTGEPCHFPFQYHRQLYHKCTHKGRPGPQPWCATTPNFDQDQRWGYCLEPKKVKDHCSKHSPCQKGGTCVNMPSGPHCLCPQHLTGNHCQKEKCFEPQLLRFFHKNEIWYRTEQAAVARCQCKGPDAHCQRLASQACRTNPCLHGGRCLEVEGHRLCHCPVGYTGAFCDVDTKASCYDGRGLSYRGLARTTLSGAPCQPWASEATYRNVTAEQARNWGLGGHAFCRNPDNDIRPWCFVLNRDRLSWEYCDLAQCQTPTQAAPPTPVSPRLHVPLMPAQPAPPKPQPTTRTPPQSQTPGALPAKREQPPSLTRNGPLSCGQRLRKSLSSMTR
Target sequence (P00748 373-615 limits assumed): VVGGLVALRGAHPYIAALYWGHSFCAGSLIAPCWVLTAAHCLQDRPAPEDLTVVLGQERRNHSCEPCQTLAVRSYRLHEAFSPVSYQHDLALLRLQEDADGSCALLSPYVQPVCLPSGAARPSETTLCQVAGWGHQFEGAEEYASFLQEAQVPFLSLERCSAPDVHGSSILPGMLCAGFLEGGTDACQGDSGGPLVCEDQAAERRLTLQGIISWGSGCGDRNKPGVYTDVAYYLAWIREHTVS
Each line names hits and unclear results; the compound was inactive in the other large screens. The list is not random: actives were taken first. Their share in the collection is about 1.4%.

CCc1ccc(N2CC(C(=O)Nc3ccccc3F)CC2=O)cc1 (configuration not stated)	thrombin 1536 104.0, hK5 inh 87.5
CCn1c(SCc2nc3ccccc3c(=O)[nH]2)nc2ccccc21	none
CCC(C)(C)c1ccc(Oc2ccc(N)cc2)cc1	none
COc1ccc(N2CCN(C(=O)CNC(=O)c3cn(-c4ccccc4OC)c(=O)c4ccccc34)CC2)cc1	none (no result: hK5 inh)
COc1ccc(CN2C(=O)c3ccccc3C2=O)cc1C(=O)OC(C)C(=O)NC(N)=O (configuration not stated)	none
COc1cc2c3c(c1)C1(C(=O)N3C(C)(C)C=C2C)C(C#N)=C(N)Oc2cc(O)ccc21 (configuration not stated)	hK5 inh 64.0
CCOc1ccc(N(CC(=O)Nc2cc(C)ccc2C)S(=O)(=O)c2c(C)[nH]c(=O)[nH]c2=O)cc1	FXIIa inh 100
Cc1cc(CN(C)C(=O)CCc2nnc(Cc3cccc(C(F)(F)F)c3)o2)on1	none (no result: hK5 inh)
CCc1nc(OCCN(C)C)c2oc3ccccc3c2n1	hK5 inh 43
O=C1c2ccccc2C(=O)N1CSc1nnnn1-c1ccccc1	none
CCCC[C@H](CN(N=O)[C@@H](Cc1ccccc1)CN(C)N=O)N(CCc1ccccc1)N=O	none
O=C(CSc1nc2ccccc2c(=O)n1-c1ccccc1)N1CCc2ccccc21	m-calpain inh 68.2
O=C(CCC1CCCCC1)Nc1ccc(C(=O)c2ccncc2)cc1	m-calpain inh 51
COC(=O)c1ccc(NC(=O)COc2ccc(S(=O)(=O)NC(C)C)cc2)cc1	hK5 inh 51.8
Cc1c(Cl)cccc1NC(=O)Cc1ccc([N+](=O)[O-])cc1	thrombin 1536 96
COc1cc(Cl)c(C)cc1NC(=O)CNC(C)c1ccccc1OC (configuration not stated)	m-calpain inh 89.8
COc1ccc(CCN(C)C(=O)CSc2nccn2C)cc1OC	none
CC(C)N=Cc1c(O)[nH]c2ccccc12	FXIIa inh 46.2
CO/N=C/c1ccc(Sc2ccccc2N)c([N+](=O)[O-])c1	m-calpain inh 62, FXIIa inh 44
CCOC(=O)c1sc(NC(=O)/C=C/c2cnn(C)c2C)c(C(=O)OCC)c1C	thrombin 1536 47
CC(=O)OC1c2ccccc2C(=O)N1c1ccccc1C (configuration not stated)	none
O=C(CCSc1nnc(-c2ccco2)o1)Nc1ccccc1	none
COc1ccc(-c2cc(C(F)(F)F)c(C#N)c(SCC(=O)O)n2)cc1OC	hK5 inh 48.5
O=C(COC(=O)c1ccc([N+](=O)[O-])s1)Nc1cccc(S(=O)(=O)NC2=NCCCCC2)c1	thrombin 1536 44.8
Cc1cc(N(C)C)c(C#N)c(NCc2ccccc2)n1	hK5 inh 64
O=C1Nc2cc(Cl)c(Cl)cc2N(O)N1c1ccc(Cl)cc1	none
COc1ccc2c(c1)C(=O)CC(O)(C(F)F)O2 (configuration not stated)	m-calpain inh 51
O=C(CN1C(=O)CCS(=O)(=O)c2ccccc21)NCc1ccc2c(c1)OCO2	none
COc1ccc(N2CCn3c2nc2c3c(=O)n(CCc3ccccc3)c(=O)n2C)c(OC)c1	none
CCOc1ccc(OCCN(C)Cc2ccccc2)cc1	none
O=C(c1ccc(Cl)cc1)N1CCc2c([nH]c3ccccc23)C1C(F)(F)F (configuration not stated)	none
COc1cccc(-c2nn(-c3ccccc3)cc2CN(C)C(C)c2ccon2)c1 (configuration not stated)	hK5 inh 46
COCCNC(=O)c1sc2ncn(CC(=O)Nc3ccc(C)c(Cl)c3)c(=O)c2c1C	none
Cc1ccc(SCc2cc(=O)[nH]c(N3CCOCC3)n2)cc1	none
S=C(Nc1ccccc1Oc1ccccc1)Nc1cccc(Cl)c1Cl	m-calpain inh 55.1
Nn1c(SCC(=O)Nc2ccc3c(c2)OCO3)nnc1-c1ccncc1	none
O=C(Nc1ccc(N2CCOCC2)cc1)c1cnsn1	hK5 inh 51.4
O=C(Cn1c(/C=C/c2ccccc2)nc2ccccc21)Nc1ccc(F)cc1	FXIIa inh 40
C=CCOC(=O)C1=C(C)N=C2SCCC(=O)N2C1c1cccs1 (configuration not stated)	FXIIa inh 71
O=C(Cc1ccc([N+](=O)[O-])cc1)Nc1ccc(Cl)cc1	none
C=CCn1c(Cc2ccccc2)nnc1SCc1nc2ccccc2c(=O)[nH]1	none
c1cncc(-c2nc3ccccc3o2)c1	none (no result: m-calpain inh)
CC(C)Oc1cc(NC(=O)CS(=O)CC(=O)N(C)C)c(Cl)cc1Cl (configuration not stated)	none
C=C(C)COc1ccc(-c2[nH]ncc2Oc2cccc(OC)c2)c(O)c1	hK5 inh 63, m-calpain inh 57
O=C(CN(c1ccc(F)cc1)S(=O)(=O)c1ccccc1)NCCSC1CCCCC1	none
Fc1cccc(NC(=S)N2CCCC2)c1	none
COc1ccc(C(=O)/C=C/c2ccc(C)cc2)c(OC(=O)c2ccc([N+](=O)[O-])cc2)c1	none
CCCCC(=O)Nc1ccc(C(=O)c2ccccc2)cc1	m-calpain inh 53
COc1ccc(-c2cn3cccc(C)c3n2)cc1F	hK5 inh 40.8
CCN(CC)S(=O)(=O)c1cc(C(=O)Nc2nncs2)c(Cl)cc1Cl	hK5 inh 62
CC1Cc2ccccc2N1S(=O)(=O)c1cccc2nsnc12 (configuration not stated)	FXIIa inh 43
COCCn1c(-c2ccc(Cl)cc2Cl)nc2c(c(=O)c3ccccc3n2C)c1=O	none
Cn1cc(P(=S)(N2CCOCC2)N2CCOCC2)cc1P(=O)(N1CCOCC1)N1CCOCC1	none (no result: FXIIa inh)
Cn1c(N)c(C(=O)COC(=O)C2(c3ccc(Cl)cc3)CCCC2)c(=O)n(C)c1=O	none
CCOC(=O)N1CCN(C(=O)c2oc3ccc(S(=O)(=O)N4CCCCCC4)cc3c2C)CC1	none
O=C(c1cn[nH]c1)N1CCc2c([nH]c3ccccc23)C1c1c(F)cccc1Cl (configuration not stated)	hK5 inh 75.1
CCc1nc(Nc2ccccc2)c2oc3ccccc3c2n1	none
COC(=O)[C@@H](NC(=O)NC(C)CCc1ccccc1)C(C)C (some centres not stated)	none
CCOc1cc(CNc2ccc(O)cc2)cc(Br)c1OCc1ccccc1F	m-calpain inh 73
CC(C)(C)c1ccc(NC(=O)COC(=O)C2=COCCO2)cc1	none
O=C(CC12CC3CC(CC(C3)C1)C2)N/N=C\c1ccc[nH]1	none
O=C(NC(=S)Nc1ccc(S(=O)(=O)Nc2nccs2)cc1)c1ccccc1	none
O=C(CSc1nc2ccccc2[nH]1)N/N=C/c1ccncc1	none
Cc1nc(=O)c(-c2ccccc2)c(C)n1CC1CCCO1 (configuration not stated)	hK5 inh 74
Cc1ccc(C(=O)Nc2ccc3c(c2)CCC3)o1	hK5 inh 84.3
COc1ccccc1C1C(C(=O)c2sc(C)nc2C)=C(O)C(=O)N1CCN1CCOCC1 (configuration not stated)	none
Cc1ccc(C)c(NC(=S)c2ccccn2)c1	none
S=C1Cc2ccccc2N1	m-calpain inh 55
CS(=O)(=O)N1CCN(C(=O)c2ccccc2F)CC1	hK5 inh 116
COc1ccc(N=C2S/C(=C\c3cc(C)n(C)c3C)C(=O)N2C)cc1	hK5 inh 41.4
COc1ccc(C)cc1NC(=O)CSc1nnc(COc2ccc(Cl)cc2)n1Cc1ccco1	FXIIa inh 52
COCc1cc(C)n(CC(=O)NC(C)c2ccccc2)c(=O)c1C#N (configuration not stated)	none
